# Assay results reported in publication PMC7509213 (iScience, 2020).
# Read-outs that look alike come from different tables or passages of the source.
# What was measured:
# PC3 cells = experiment: PC3 proliferation under hypoxia or normoxia; type: cell-based, human; details: for IC50: Homo sapiens, PC-3, 48 h
# In short: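 PC3 cells seeded at 5,000/well and held at 1% O2 in a humidified chamber at 37°C for 48 h (normoxia 20% O2) before 48 h exposure to test compound. A 1 μCi [3H]-thymidine pulse per well was given for 6 h, then cells were harvested onto glass-fibre filters for scintillation counting. Proliferation is relative to DMSO, mean ± SEM, n = 3, and IC50 values were derived from these curves.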
# RPB1 subunit of RNAPII [1] = experiment: RPB1 degradation in PC3 cells under hypoxia; type: cell-based, human; details: PC3, 10 μM, 1% O2
# RPB1 subunit of RNAPII [2] = experiment: RPB1 degradation in C342T XPB knock-in cells; type: cell-based, human; details: 1μM
# TFIIH = TFIIH (Homo sapiens, UniProt P19447); experiment: DNA-dependent ATPase activity assay of purified TFIIH; type: biochemical; details: 200 nM
# In short: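 Purified TFIIH, DNA-dependent ATPase assay. It was started with TFIIH, run for 2 h, and stopped with EDTA. Mixture was spotted on PEI-cellulose TLC and developed in 0.5 M LiCl/1 M HCOOH. Released 32Pi was quantified by phosphorimaging relative to DMSO, mean ± SE, n = 3.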
# [3] = lethal case dosed with 18 mg/m^2 F60008; ref Kitzen et al., 2009; cited from earlier work
# RPB1 subunit of RNAPII [4] = experiment: RPB1 degradation in HeLa cells; type: cell-based, human
# XPB = target: T1, XPB (Homo sapiens, UniProt P19447); experiment: XPB degradation in cells; type: cell-based; details: 10 μM, western blot
# T1 sequence (P19447 1-782): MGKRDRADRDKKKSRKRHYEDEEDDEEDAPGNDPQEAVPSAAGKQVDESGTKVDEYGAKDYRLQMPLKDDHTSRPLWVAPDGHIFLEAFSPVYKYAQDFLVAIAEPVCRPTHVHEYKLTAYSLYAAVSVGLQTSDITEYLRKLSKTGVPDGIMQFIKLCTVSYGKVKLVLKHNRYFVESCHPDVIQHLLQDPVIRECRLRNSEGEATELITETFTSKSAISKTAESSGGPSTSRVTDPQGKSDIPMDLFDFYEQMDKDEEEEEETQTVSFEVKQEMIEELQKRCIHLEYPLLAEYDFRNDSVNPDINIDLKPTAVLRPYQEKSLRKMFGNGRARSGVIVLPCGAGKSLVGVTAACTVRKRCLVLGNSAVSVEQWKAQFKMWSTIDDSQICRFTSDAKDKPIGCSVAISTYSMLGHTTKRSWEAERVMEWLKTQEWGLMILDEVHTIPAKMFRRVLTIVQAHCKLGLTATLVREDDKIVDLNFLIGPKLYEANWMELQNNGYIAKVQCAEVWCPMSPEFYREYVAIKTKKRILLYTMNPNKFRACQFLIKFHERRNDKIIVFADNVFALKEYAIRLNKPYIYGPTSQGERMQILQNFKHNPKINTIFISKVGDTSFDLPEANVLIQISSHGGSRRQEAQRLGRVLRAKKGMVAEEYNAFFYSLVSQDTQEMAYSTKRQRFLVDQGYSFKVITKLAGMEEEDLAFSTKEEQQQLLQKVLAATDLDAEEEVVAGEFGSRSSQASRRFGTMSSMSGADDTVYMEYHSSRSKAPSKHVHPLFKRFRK
compound,measurement,setting,value
COc1cccc2c1C(=O)c1c(O)c3c(c(O)c1C2=O)C[C@@](O)(C(=O)CO)C[C@@H]3O[C@H]1C[C@H](N)[C@H](O)[C@H](C)O1 [doxorubicin],potency under hypoxia versus normoxia,"PC3 cells; PC3, 1% O2 vs 20% O2",decreased
"O=C(Oc1cccc(F)c1OC(=O)c1cccc(O)c1)c1cccc(O)c1 [WZB117, 2-Fluoro-6-(m-hydroxybenzoyloxy) phenyl m-hydroxybenzoate]",effect on RNAPII degradation triggered by 3 μM G-2 and hypoxia,RPB1 subunit of RNAPII [1],antagonizes
α-amanitin,degradation of Rpb1 in C342T XPB isogenic cell line,RPB1 subunit of RNAPII [2],induced the degradation of Rpb1
"CC(C)[C@]12O[C@H]1[C@@H]1O[C@]13[C@]1(O[C@H]1C[C@H]1C4=C(CC[C@@]13C)C(=O)OC4)[C@@H]2O [triptolide, (1S,2S,4S,5S,7R,8R,9S,11S,13S)-8-hydroxy-1-methyl-7-propan-2-yl-3,6,10,16 tetraoxaheptacyclo[11.7.0.0^2,4.0^2,9.0^5,7.0^9,11.0^14,18] icos-14(18)-en-17-one]",ATPase activity of TFIIH,TFIIH,nearly completely inhibited
same,IC50,"PC3 cells; read-out: IC50, PC3 proliferation under hypoxia",1.5 nM
same,IC50,"PC3 cells; read-out: IC50, PC3 proliferation under normoxia",4.5 nM
same,fold enhancement of anti-proliferative effect (IC50) during hypoxia,"PC3 cells; PC3, hypoxia vs normoxia",three-fold
same,effect size during hypoxia,PC3 cells; hypoxic PC3 cells,0.71
same,Maximum serum levels,[3],58.5 ng/mL
CC(=O)S[C@@H]1CC2=CC(=O)CC[C@]2(C)[C@H]2CC[C@@]3(C)[C@@H](CC[C@@]34CCC(=O)O4)[C@H]12 [spironolactone],effect on RPB1 degradation induced by G-2,RPB1 subunit of RNAPII [4]; 10 μM SP combined with 1 μM G-2,rescued RPB1 from degradation
same,stability of RPB1,"RPB1 subunit of RNAPII [4]; HeLa, 10 μM",no effect
same,degradation of XPB,XPB,caused degradation of the majority of XPB
